In data set [1] the test system is HeLa, MCF7, CAL27 and MCF10A cell lines. As to the kind of experiment: MTT cell viability assay, summary among cell lines. The note with it: Homo sapiens, 24 h, read-out: IC50 values among different cell lines. The data set is classed as cell-based. The method in brief: (§1)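 Cells were seeded at 10^4/well and left overnight, then exposed 24 h to 0.8–100 µmol/L test compound, with DMSO as control. MTT (5 mg/mL) was added for 2 h at 37 °C; formazan was dissolved in DMSO and read at 570 nm. IC25/50/75 came from viability curves, triplicate wells, ≥3 independent experiments, mean ± SD. Media: HeLa and CAL27 DMEM/10% FBS; MCF7 DMEM/F12/10% FBS plus insulin; MCF10A DMEM/F12/5% horse serum plus insulin.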
Background: Tetrazolium dyes change colour on reduction, which living cells bring about.

The nature of data set [2]: 13C NMR lactate transport assay. It counts as biochemical. The settings on record: 1% mol carrier to lipid, 50 mM NaCl, 0.5 mM MnCl2. The essentials: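 POPC vesicles loaded with 13C-carboxyl-labelled sodium L-lactate (200 mM NaLac, 20 mM NaH2PO4, pH 7.2), then dialysed against 150 mM Na2SO4, 20 mM NaH2PO4, pH 7.2 to remove unencapsulated lactate. 13C NMR spectra were taken after the NaCl pulse with the test compound, then after MnCl2, which affects only extravesicular lactate signals.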

For data set [3], the system named is HeLa cells. In words: Combination therapy of 1 and CisPt. The data set is classed as cell-based, Human.
The test system of data set [4] is CAL27. As to the kind of experiment: MTT cell viability assay. The data set is classed as cell-based, Human. The settings on record: for IC25 CAL27 / IC75 CAL27: 24 h, mean ± SD; for IC50: Homo sapiens, CAL-27, 24 h, read-out: IC50 CAL27. The essentials:
as §1

In data set [5] the test system is MCF10A. As to the kind of experiment: MTT cell viability assay. The settings on record: 24 h; for IC25 MCF10A / IC75 MCF10A: mean ± SD; for IC50: Homo sapiens, MCF-10A, read-out: IC50 MCF10A. It counts as cell-based, Human. The essentials:
as §1

Data set [6] in a line: Solubility in DMSO-d6 when preparing NMR solutions. It counts as physicochemical. The settings on record: DMSO-d6, 25 °C, organic solvent or mixture.
Data set [7] has as its system HeLa. As to the kind of experiment: MTT cell viability assay. The data set is classed as cell-based, Human. The note with it: 24 h; for IC25 HeLa / IC75 HeLa: mean ± SD; for IC50: Homo sapiens, HeLa, read-out: IC50 HeLa. The essentials: as §1
Data set [8] in a line: ISE chloride efflux assay, Cl−/NO3− exchange. The data set is classed as biochemical. The settings on record: read-out: EC50 Cl^−/NO3^−; chloride efflux at 300 s, 0.5 mM POPC, pH 7.2. The method in brief:
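POPC vesicles (200 nm) held 489 mM NaCl, 5 mM NaH2PO4, pH 7.2, and were dialysed into and dispersed in 489 mM NaNO3, 5 mM NaH2PO4, pH 7.2; final lipid 0.5 mM. Test compound in DMSO was added at t = 0, with DMSO as blank. Chloride release was followed by chloride-selective electrode for 300 s, then Triton-X lysis set 100% release. EC50 and Hill coefficient were derived.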

The test system of data set [9] is MCF7. As to the kind of experiment: MTT cell viability assay. The data set is classed as cell-based, Human. The note with it: for IC25 MCF7 / IC75 MCF7: 24 h, mean ± SD; for IC50: Homo sapiens, MCF7, 24 h, read-out: IC50 MCF7. The method in brief: as §1
Data set [10] concerns HeLa cells. In words: Lactate transport experiments. The data set is classed as cell-based, Human. The settings on record: for Extra- and intracellular lactate levels in the presence of Syro compared with Syro alone: 3.9 μM compound, Syro 10 μM 1 h pre-treatment, 60 and 120 min. The method in brief: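 HeLa cells were seeded at 10^5 cells/mL and left overnight, then treated 60 and 120 min; test compounds were at 3.9 µM, with DMSO as control. Medium was kept for extracellular lactate. Cells were washed, permeabilised 5 min with 0.2 M HCl in PBS, and neutralised with 1 M Tris base. Extracts were mixed 1:1 with Lactate-Glo reagent, and luminescence was read after 1 h against a standard curve. Values were normalised to BCA protein after 2% SDS lysis.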

For data set [11] the following is noted: read-out: EC50 Cl^−/NO3^−; chloride efflux at 300 s, POPC vesicles; cited from earlier work.
The conditions of data set [12]: read-out: EC50 Cl^−/HCO3^−; chloride efflux at 300 s, POPC vesicles; cited from earlier work.
For data set [13] the following is noted: deprotonated form, calculated; cited from earlier work.

SMILES strings stand for the structures. “And” between values parts separate entries of the source, which are not always exact repeats. Identical values can stand only once. Like-named read-outs stand apart in the source and are kept apart here. Marks after values point to notes of the source that are not given here.

The term IC50 denotes the concentration that inhibits the measured activity by half. By solubility is commonly meant how much of the substance goes into solution per volume.

Consider `COc1cc(-c2cn(-c3ccc(C(C)(C)C)cc3)nn2)[nH]c1/C=N/C12CC3CC(CC(C3)C1)C2.Cl` [Compound 1, N-((E)-(5-(1-(4-(tert-butyl)phenyl)-1H-1,2,3-triazol-4-yl)-3-methoxy-1H-pyrrol-2-yl)methylene)adamantan-1-aminium chloride], for which the IC50 in [1] lay within 3.3 to 7.7 µM. For the same compound, the “Lactate efflux from vesicles seen by 13C NMR after NaCl pulse and MnCl2” value in data set [2] is “facilitates lactate efflux”. Also, the “Effect of combination therapy with CisPt on cell viability” value in data set [3] (1 at IC10, IC25, IC50, IC75 for 24 h, then CisPt 24 h, all doses of 1) is on record as “higher compared with respective monotherapy of CisPt”. Moreover, the “Type of interaction with CisPt (Combination Index)” value in data set [3] (higher doses of both 1 and CisPt) is recorded as “moderate synergic effect”. Besides, the “Type of interaction with CisPt (Combination Index)” value in [3] (majority of the dose combinations tested) was “additive effect”. In data set [4], the “IC25 CAL27” value came out at 2.68 ± 0.18 µM, the “IC75 CAL27” value was determined as 4.00 ± 0.50 µM and the IC50 turned out to be 3.27 ± 0.27 µM. Further, in [5], the “IC25 MCF10A” value came out at 5.36 ± 1.09 µM, the “IC75 MCF10A” value came out at 11.22 ± 3.94 µM and the IC50 worked out at 7.66 ± 1.86 µM. The solubility in data set [6] was below 50 mM. Further, in data set [7], the “IC25 HeLa” value was 2.85 ± 0.16 µM; the “IC75 HeLa” value is 3.9 µM and 3.95 ± 0.26 µM; the IC50 was 3.36 ± 0.19 µM. In addition, in data set [8], the EC50 was determined as 0.0037 ± 0.0004 µM. Moreover, in [9], the “IC25 MCF7” value was 4.00 ± 1.22 µM, the “IC75 MCF7” value was found to be 7.91 ± 1.42 µM and the IC50 was determined as 5.58 ± 1.17 µM.
On to `COc1cc(-c2cn(-c3ccc(C(C)(C)C)cc3)nn2)[nH]c1/C=N/C1CCCC1.Cl` [Compound 2, (E)-N-((5-(1-(4-(tert-butyl)phenyl)-1H-1,2,3-triazol-4-yl)-3-methoxy-1H-pyrrol-2-yl)methylene)cyclopentanaminium chloride], for which the IC50 in data set [1] lay within 4.6 to 25.4 µM. Besides, in [4], the “IC25 CAL27” value is 9.25 ± 2.26 µM, the “IC75 CAL27” value stood at 12.35 ± 2.40 µM and the IC50 came out at 10.6 ± 2.06 µM. Also, in [5], the “IC25 MCF10A” value amounted to 13.62 ± 1.64 µM, the “IC75 MCF10A” value was determined as 25.65 ± 3.97 µM and the IC50 was 18.7 ± 2.55 µM. Also, in data set [7], the “IC25 HeLa” value turned out to be 11.34 ± 0.38 µM, the “IC75 HeLa” value stood at 13.77 ± 1.88 µM and the IC50 was determined as 12.5 ± 0.98 µM. For the same compound, in data set [8], the EC50 came to 0.016 ± 0.001 µM. In addition, in data set [9], the “IC25 MCF7” value is 4.04 ± 1.37 µM, the “IC75 MCF7” value was 20.49 ± 3.88 µM and the IC50 is 9.06 ± 2.35 µM.
With `COc1cc(-c2cn(-c3ccc(C(C)(C)C)cc3)nn2)[nH]c1/C=N/CCO.Cl` [Compound 3, (E)-N-((5-(1-(4-(tert-butyl)phenyl)-1H-1,2,3-triazol-4-yl)-3-methoxy-1H-pyrrol-2-yl)methylene)-2-hydroxyethan-1-aminium chloride], in data set [1], the IC50 lay in the range of 4.6 to 25.4 µM. Moreover, in data set [4], the “IC25 CAL27” value was 14.62 ± 3.20 µM, the “IC75 CAL27” value is 20.88 ± 4.45 µM and the IC50 came to 17.4 ± 3.31 µM. In addition, in [5], the “IC25 MCF10A” value was 18.11 ± 3.23 µM, the “IC75 MCF10A” value is 35.95 ± 4.27 µM and the IC50 worked out at 25.4 ± 1.61 µM. For the same compound, in data set [7], the “IC25 HeLa” value is 11.98 ± 0.40 µM, the “IC75 HeLa” value was determined as 15.29 ± 1.87 µM and the IC50 was found to be 13.5 ± 1.05 µM. In data set [8], the EC50 came out at 8.34 ± 0.431 µM. In data set [9], the “IC25 MCF7” value came to 7.22 ± 0.85 µM, the “IC75 MCF7” value worked out at 34.69 ± 3.11 µM and the IC50 worked out at 15.8 ± 1.14 µM.
For the compound `COc1cc(-c2cn(CCO)nn2)[nH]c1/C=N/CCO.Cl` [Compound 4, (E)-2-hydroxy-N-((5-(1-(2-hydroxyethyl)-1H-1,2,3-triazol-4-yl)-3-methoxy-1H-pyrrol-2-yl)methylene)ethan-1-aminium chloride], the IC50 in data set [1] is above 82 µM. Moreover, the “Lactate efflux from vesicles seen by 13C NMR after NaCl pulse and MnCl2” value in data set [2] is listed as “no changes”. In data set [4], the “IC25 CAL27” value came to 60.97 ± 5.40 µM, the “IC75 CAL27” value is above 100 µM and the IC50 was 82.1 ± 2.88 µM. Further, in data set [5], the “IC25 MCF10A” value was determined as 98.64 ± 0.94 µM, the “IC75 MCF10A” value was above 100 µM and the IC50 is above 100 µM. In data set [7], the “IC25 HeLa” value is above 100 µM, the “IC75 HeLa” value is above 100 µM and the IC50 was above 100 µM. The “Extra- and intracellular lactate levels in the presence of Syro compared with Syro alone” value in [10] is listed as “no significant differences”. In data set [9], the “IC25 MCF7” value is above 100 µM, the “IC75 MCF7” value is above 100 µM and the IC50 is above 100 µM.
Take `COc1cc(-c2cn(CCO)nn2)[nH]c1/C=N/C12CC3CC(CC(C3)C1)C2.Cl` [Compound 5, N-((E)-(5-(1-(2-Hydroxyethyl)-1H-1,2,3-triazol-4-yl)-3-methoxy-1H-pyrrol-2-yl)methylene)adamantan-1-aminium chloride]: the IC50 in data set [1] was above 82 µM. In addition, in data set [4], the “IC25 CAL27” value was found to be 86.88 ± 6.79 µM, the “IC75 CAL27” value is above 100 µM and the IC50 turned out to be 96 ± 4.79 µM. For the same compound, in data set [5], the “IC25 MCF10A” value stood at 94.92 ± 5.23 µM, the “IC75 MCF10A” value was above 100 µM and the 50% inhibitory concentration (IC50) was above 100 µM. Moreover, in data set [7], the “IC25 HeLa” value was found to be 78.14 ± 3.00 µM, the “IC75 HeLa” value was found to be 93.73 ± 3.71 µM and the IC50 was determined as 85.6 ± 2.94 µM. Also, the “Extra- and intracellular lactate levels in the presence of Syro compared with Syro alone” value in data set [10] was “no significant differences”. In data set [9], the “IC25 MCF7” value is above 100 µM, the “IC75 MCF7” value is above 100 µM and the IC50 is above 100 µM.
For `COc1cc(-c2cn(-c3ccc(Cl)cc3)nn2)[nH]c1/C=N/C1CCCCC1.Cl` [Compound 6, (E)-N-((5-(1-(4-Chlorophenyl)-1H-1,2,3-triazol-4-yl)-3-methoxy-1H-pyrrol-2-yl)methylene)cyclohexanaminium chloride], the IC50 in data set [1] lay in the range of 4.6 to 25.4 µM. Besides, the EC50 in data set [11] is 0.0326 ± 0.0008 µM. For the same compound, the EC50 in [12] is 0.13 ± 0.007 µM. Also, in data set [4], the “IC25 CAL27” value stood at 6.58 ± 2.98 µM, the “IC75 CAL27” value amounted to 8.44 ± 2.59 µM and the IC50 turned out to be 7.41 ± 2.77 µM. Also, in [5], the “IC25 MCF10A” value was 3.49 ± 0.22 µM, the “IC75 MCF10A” value was found to be 6.12 ± 1.56 µM and the IC50 came to 4.61 ± 0.15 µM. For the same compound, in [7], the “IC25 HeLa” value was found to be 6.09 ± 0.09 µM, the “IC75 HeLa” value was 6.54 ± 0.02 µM and the IC50 amounted to 6.31 ± 0.06 µM. The LogP in [13] was 4.22 ^c. Moreover, in data set [9], the “IC25 MCF7” value amounted to 9.05 ± 1.13 µM, the “IC75 MCF7” value amounted to 14.53 ± 1.23 µM and the IC50 worked out at 11.5 ± 1.19 µM.
Turning to `CCOC(=O)Oc1c(OC)cc(C(=O)O[C@@H]2C[C@@H]3CN4CCc5c([nH]c6cc(OC)ccc56)[C@H]4C[C@@H]3[C@H](C(=O)OC)[C@H]2OC)cc1OC` [Syro, Syrosingopine, reference compound], the “Intracellular lactate levels compared to DMSO” value in data set [10] (Syro alone 10 μM, 60 and 120 min (p < 0.0001)) is recorded as “significantly higher than DMSO”.

Values taken from article PMC10543179 (iScience, 2023).
